The term Km denotes the concentration of substrate that gives half-maximal velocity.

The structures appear in SMILES notation. Read-outs that look alike come from different tables or passages of the source.

The values below come from article PMC2784041 (Environmental Microbiology, 2009).

What all share (experiment): spectrophotometric ring-cleavage assay, non-linear Michaelis-Menten fit
One experiment concerns EXDO-Dbt_s207. Type of experiment: biochemical. The settings on record: read-out: Km (μM) ^b, partially purified enzyme.
The test system of a further experiment is EXDO-D_s45. The experiment is classed as biochemical, uncultured bacterium. The settings on record: read-out: Km (μM) ^b; 50 mM K/Na-phosphate pH 8.0, air-saturated; partially purified enzyme. The procedure, abridged: (§1)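 Enzyme came from E. coli EPI300-T1R fosmid clones grown at 37°C in LB with 0.01% L-arabinose and 25 μg ml−1 chloramphenicol, harvested in late exponential phase. Extracts were partially purified by anion exchange chromatography. Ring-cleavage product was followed spectrophotometrically in 50 mM air-saturated K/Na-phosphate pH 8.0 (catechol ε375, 3-methylcatechol ε388, 2,3-dihydroxybiphenyl ε434). Km was obtained from initial velocities over 1–100 μM substrate by non-linear Michaelis–Menten regression.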

A further experiment deals with EXDO-D_s4. Type of experiment: biochemical, uncultured bacterium. To be noted: read-out: Km (μM) ^b; 50 mM K/Na-phosphate pH 8.0, air-saturated; partially purified enzyme. The procedure, abridged: as §1
Another experiment relates to EXDO-D_s151. The experiment is classed as biochemical, uncultured bacterium. To be noted: read-out: Km (μM) ^b; 50 mM K/Na-phosphate pH 8.0, air-saturated; partially purified enzyme. The procedure, abridged: as §1
The test system of a further experiment is EXDO-K2_s3. Type of experiment: biochemical. The settings on record: read-out: Km (μM) ^b; 50 mM K/Na-phosphate pH 8.0, air-saturated; partially purified enzyme. The procedure, abridged: as §1
The subject of another experiment is EXDO-K2_s129. Type of experiment: biochemical. The settings on record: read-out: Km (μM) ^b; 50 mM K/Na-phosphate pH 8.0, air-saturated; partially purified enzyme. The procedure, abridged:
as §1

The test system of a further experiment is EXDO-K2_s7. Type of experiment: biochemical. To be noted: read-out: Km (μM) ^b; 50 mM K/Na-phosphate pH 8.0, air-saturated; partially purified enzyme. The procedure, abridged:
as §1

Another experiment concerns EXDO-K2_s162. Type of experiment: biochemical. To be noted: read-out: Km (μM) ^b; 50 mM K/Na-phosphate pH 8.0, air-saturated; partially purified enzyme. The procedure, abridged: as §1
[1] abbreviates: 50 mM K/Na-phosphate pH 8.0, air-saturated.

On to `Oc1ccc2ccccc2c1O` [1,2-dihydroxynaphthalene], for which, in the experiment on EXDO-Dbt_s207 (50 mM acetic acid/NaOH pH 5.5, air-saturated), the Km came out at 11.6 ± 1.4 µM.

On to `Oc1ccccc1O` [catechol], for which the Km with EXDO-Dbt_s207 (setting [1]) turned out to be 35 ± 5 µM; with EXDO-D_s45, 0.27 ± 0.03 µM; with EXDO-D_s4, 1.4 ± 0.2 µM; in the experiment with EXDO-D_s151, 1.1 ± 0.2 µM.

In the case of `Cc1cccc(O)c1O` [3-methylcatechol], the Km is 13.6 ± 1.9 µM with EXDO-Dbt_s207 (setting [1]); 0.27 ± 0.1 µM in the experiment on EXDO-D_s45; 4.5 ± 0.6 µM in the experiment with EXDO-K2_s3; 9.3 ± 1.1 µM with EXDO-K2_s129; 4.6 ± 0.4 µM in the experiment on EXDO-K2_s7; 4.3 ± 0.7 µM in the experiment on EXDO-K2_s162. The Km with EXDO-D_s4 amounted to 1.8 ± 0.3 µM; in the experiment on EXDO-D_s151 it was 3.5 ± 1.5 µM.

Consider `Oc1cccc(-c2ccccc2)c1O` [2,3-dihydroxybiphenyl], for which the Km in the experiment with EXDO-Dbt_s207 (setting [1]) was found to be 4.2 ± 0.7 µM; with EXDO-D_s45, 0.61 ± 0.08 µM; with EXDO-K2_s3, 2.1 ± 0.2 µM; in the experiment with EXDO-K2_s129, 2.1 ± 0.2 µM; in the experiment with EXDO-K2_s7, 0.84 ± 0.08 µM; with EXDO-K2_s162 it was 1 ± 0.1 µM. The Km in the experiment on EXDO-D_s4 turned out to be 3.7 ± 0.6 µM.
